Laboratory results from ChEMBL document CHEMBL1123519, “Chemically stable homocinnamyl analogues of the leukotrienes: synthesis and preliminary biological evaluation” (J Med Chem, 1986).
Calls of active or inactive are those of the source. The rule behind the calls is not given here.

Columns and labels:
Cavia porcellus [1] = species: Cavia porcellus; assay: Compound was evaluated for its activity in vitro with use of isolated guinea pig tracheal spiral strips in the presence (control ); type: functional; conditions: Trachea
Method in brief: (§1)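 Guinea pig tracheal strips held at 2 g resting tension and stabilized 60 min, with bath fluid changed every 15 min. Contraction to carbachol 30 μM, wash, then restabilized 60 min. Cumulative agonist concentration-response curves were run, with responses expressed as % of carbachol maximum. L-cysteine 3 mM or L-serine borate 45 mM was preincubated 30 min. EC50 was derived by linear regression, and significance by paired t test (p<0.05).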

Cavia porcellus [2] = species: Cavia porcellus; assay: Compound was evaluated for its activity in vitro with use of isolated guinea pig tracheal spiral strips in the presence of L-serine borate (45 mM); type: functional; conditions: Trachea; method in brief: as §1
Cavia porcellus [3] = species: Cavia porcellus; assay: Compound was tested for inhibition of LTE4 (8 nM)-induced contraction of isolated guinea pig trachea at 10 mM concentration.; type: functional; conditions: in the assay text read “10 µM” for “10 mM”
Method in brief: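 Isolated guinea pig trachea contracted with LTE4 8 nM. Analogue present in the bath, and inhibition of the LTE4 contraction expressed as percent.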

Cavia porcellus [4] = species: Cavia porcellus; assay: Compound was evaluated for its activity in vitro with use of isolated guinea pig tracheal spiral strips in the presence of L-cysteine (3 mM); type: functional; conditions: Trachea; method in brief: as §1
Cavia porcellus [5] = species: Cavia porcellus; assay: Compound was evaluated for its activity in vitro with use of isolated guinea pig tracheal spiral strips in the presence (control ); Not active; type: functional, Trachea; method in brief: as §1
Cavia porcellus [6] = species: Cavia porcellus; assay: Compound was tested for FPL-55712 sensitivity in the absence of metabolic inhibitors; Yes; type: functional, organism-based
Method in brief: (§2)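 Guinea pig tracheal strips at 2 g resting tension, stabilized 60 min, carbachol (30 μM) reference contraction, restabilized 60 min. FPL-55712 10 μM was preincubated 30 min before cumulative agonist curves, without metabolic inhibitors. EC50 values were compared with and without antagonist by Student's paired t test (p<0.05). Kb was obtained by the Furchgott method.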

Cavia porcellus [7] = species: Cavia porcellus; assay: Compound was tested for FPL-55712 sensitivity in the absence of metabolic inhibitors; No sensitivity.; type: functional, organism-based; method in brief: as §2

SMILES | EC50 (Cavia porcellus [1]) | EC50 (Cavia porcellus [2]) | further results
CCCCCCCc1cccc(C/C=C/[C@H](SCC(NC(=O)CCC(N)C(=O)O)C(=O)NCC(=O)O)[C@H](O)CCCC(=O)O)c1 (some centres not stated) | 1.36 µM | 0.447 µM | 
CCCCCCCc1ccccc1C/C=C/[C@H](SCC(N)C(=O)O)[C@H](O)CCCC(=O)O (some centres not stated) |  |  | Inhibition (Cavia porcellus [3]): 28%
CCCCC/C=C/c1cccc(C/C=C/[C@H](SC[C@H](N)C(=O)NCC(=O)O)[C@H](O)CCCC(=O)O)c1 | 13 µM |  | 
CCCCC/C=C\C\C=C/C=C/C=C/[C@@H](SC[C@H](N)C(=O)NCC(=O)O)[C@@H](O)CCCC(=O)O [LEUKOTRIENE D4] | 0.00392 µM |  | EC50 (Cavia porcellus [4]): 0.000513 µM
CCCCCCCc1ccccc1C/C=C/[C@H](SC[C@H](N)C(=O)NCC(=O)O)[C@H](O)CCCC(=O)O |  |  | EC50 (Cavia porcellus [4]): 1.87 µM
CCCCCCCc1cccc(C/C=C/[C@H](SCC(N)C(=O)O)[C@H](O)CCCC(=O)O)c1 (some centres not stated) | 4.83 µM |  | 
CCCCCCOc1ccccc1C/C=C/[C@H](SC[C@H](N)C(=O)NCC(=O)O)[C@H](O)CCCC(=O)O |  |  | EC50 (Cavia porcellus [5]): Not Active; Inhibition (Cavia porcellus [3]): 18%
CCCCC/C=C/c1ccc(C/C=C/[C@H](SCC(NC(=O)CCC(N)C(=O)O)C(=O)NCC(=O)O)[C@H](O)CCCC(=O)O)cc1 (some centres not stated) | 3.82 µM | 0.451 µM | 
CCCCCCCc1ccccc1C/C=C/[C@H](SCC(NC(=O)CCC(N)C(=O)O)C(=O)NCC(=O)O)[C@H](O)CCCC(=O)O (some centres not stated) | 18.6 µM | 18.4 µM | 
CCCCCCOc1ccc(C/C=C/[C@H](SCC(NC(=O)CCC(N)C(=O)O)C(=O)NCC(=O)O)[C@H](O)CCCC(=O)O)cc1 (some centres not stated) | 1.28 µM | 0.256 µM | Sensitivity (Cavia porcellus [7]): No sensitivity
CCCCCCOc1cccc(C/C=C/[C@H](SC[C@H](N)C(=O)NCC(=O)O)[C@H](O)CCCC(=O)O)c1 |  |  | EC50 (Cavia porcellus [5]): Not Active; Inhibition (Cavia porcellus [3]): 24%
CCCCCCCc1cccc(C/C=C/[C@H](SC[C@H](N)C(=O)NCC(=O)O)[C@H](O)CCCC(=O)O)c1 |  |  | EC50 (Cavia porcellus [4]): 4.77 µM

Now from value to molecule, other results behind:

EC50 (Cavia porcellus [1]) | EC50 (Cavia porcellus [2]) | SMILES | further results
1.7 µM |  | CCCCCCCc1ccc(C/C=C/[C@H](SCC(N)C(=O)O)[C@H](O)CCCC(=O)O)cc1 (some centres not stated) | 
2.68 µM |  | CCCCCCCc1ccc(C/C=C\[C@@H](SC[C@H](N)C(=O)NCC(=O)O)[C@@H](O)CCCC(=O)O)cc1 | EC50 (Cavia porcellus [4]): 0.251 µM
0.574 µM | 0.0745 µM | CCCCCCCc1ccc(C/C=C/[C@H](SCC(NC(=O)CCC(N)C(=O)O)C(=O)NCC(=O)O)[C@H](O)CCCC(=O)O)cc1 (some centres not stated) | 
9.1 µM |  | CCCCCCOc1ccc(C/C=C/[C@H](SC[C@H](N)C(=O)NCC(=O)O)[C@H](O)CCCC(=O)O)cc1 | Sensitivity (Cavia porcellus [6]): Active
